Experiments:
[1] = Oxygen radical absorption capacity; conditions: TEAC units; X = EO or compound
Method in brief: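 Peroxyl radical (ROO) scavenging by the oils and individual components, following a published ORAC method, in triplicate. Data are mean ± SD, with significance by ANOVA/Tukey's HSD (p < 0.05).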

[2] = Thiobarbituric acid reactive substances; conditions: BHTE units; X = EO or compound
Method in brief: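 TBARS formation by oxidation measured in soybean lecithin homogenate as lipid-rich medium, by a published method, in triplicate. Values are expressed as μmol BHTE/mL EO, mean ± SD, with ANOVA/Tukey's HSD (p < 0.05).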

Reducing power = conditions: AAE units; X = EO or compound
Method in brief: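 Reduction of potassium ferricyanide by the oils and individual components, by a published method, in triplicate. Results are reported as ascorbic acid equivalents per volume of EO, mean ± SD, with ANOVA/Tukey's HSD (p < 0.05).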

[3] = DPPH radical scavenging capacity; conditions: TEAC units; X = EO or compound
Method in brief: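 DPPH radical scavenging by essential oils and individual components, by a published method, in triplicate. Values are expressed as μmol TE/mL EO and given as mean ± SD, with ANOVA/Tukey's HSD at p < 0.05.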

Chelating power = conditions: for ChP: EDTAE units, X = EO or compound
Method in brief: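 Ferrous ion chelation by essential oils and their major components, by a published method, in triplicate. Results are expressed as EDTA equivalents per volume of EO, mean ± SD, with ANOVA/Tukey's HSD (p < 0.05).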

[4] = ABTS radical cation bleaching assay; conditions: TEAC units; X = EO or compound
Method in brief: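 ABTS radical cation (ABTS•+) bleaching by essential oils and their individual components, run in triplicate by a published method. Results are given as mean ± SD, compared by ANOVA with Tukey's HSD (p < 0.05).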

| Compound | ORAC [1] | TBARS [2] | RdP (Reducing power) | DPPH [3] | ChP (Chelating power) | ABTS [4] | Chelating power (ChP), result in words (Chelating power) |
| --- | --- | --- | --- | --- | --- | --- | --- |
| CC12CCC(CC1)C(C)(C)O2 [1,8-Cineole] | N/D (Activity lower than 0.05 units at a maximum assay concentration of 100 mM) | N/D (Activity lower than 0.05 units at a maximum assay concentration of 100 mM) | N/D (Activity lower than 0.05 units at a maximum assay concentration of 100 mM) | N/D (Activity lower than 0.05 units at a maximum assay concentration of 100 mM) | 6.7 ± 0.4 μmol EDTAE/mL X | 0.2 ± 0.0 μmol TE/mL X | – |
| CC1(C)C2CCC1(C)C(O)C2 (stereo not shown) [Borneol] | N/D (Activity lower than 0.05 units at a maximum assay concentration of 100 mM) | N/D (Activity lower than 0.05 units at a maximum assay concentration of 100 mM) | N/D (Activity lower than 0.05 units at a maximum assay concentration of 100 mM) | N/D (Activity lower than 0.05 units at a maximum assay concentration of 100 mM) | N/D (Activity lower than 0.05 units at a maximum assay concentration of 100 mM) | N/D (Activity lower than 0.05 units at a maximum assay concentration of 100 mM) | – |
| C=C1C2CCC(C2)C1(C)C (stereo not shown) [Camphene] | N/D (Activity lower than 0.05 units at a maximum assay concentration of 100 mM) | N/D (Activity lower than 0.05 units at a maximum assay concentration of 100 mM) | 3238.9 ± 157.4 μmol AAE/L X | N/D (Activity lower than 0.05 units at a maximum assay concentration of 100 mM) | 9.9 ± 0.7 μmol EDTAE/mL X | 0.8 ± 0.0 μmol TE/mL X | – |
| Cc1ccc(C(C)C)cc1O [Carvacrol] | 2.8 ± 0.1 μmol TE/μL X | 600.7 ± 102.2 μmol BHTE/mL X | 3239.6 ± 143.0 μmol AAE/L X | 34.9 ± 2.5 μmol TE/mL X | N/D (Activity lower than 0.05 units at a maximum assay concentration of 100 mM) | 7804.4 ± 268.1 μmol TE/mL X | – |
| C=CC(=C)CCC=C(C)C [Myrcene] | N/D (Activity lower than 0.05 units at a maximum assay concentration of 100 mM) | N/D (Activity lower than 0.05 units at a maximum assay concentration of 100 mM) | N/D (Activity lower than 0.05 units at a maximum assay concentration of 100 mM) | N/D (Activity lower than 0.05 units at a maximum assay concentration of 100 mM) | 14.4 ± 1.0 μmol EDTAE/mL X | N/D (Activity lower than 0.05 units at a maximum assay concentration of 100 mM) | – |
| CC(C)C12CCC(C)(O)C1C2 (stereo not shown) [Sabinene hydrate] | 0.3 ± 0.0 μmol TE/μL X | 97.2 ± 4.2 μmol BHTE/mL X | N/D (Activity lower than 0.05 units at a maximum assay concentration of 100 mM) | N/D (Activity lower than 0.05 units at a maximum assay concentration of 100 mM) | 44.9 ± 3.7 μmol EDTAE/mL X | 3.2 ± 0.2 μmol TE/mL X | – |
| CC1=CCC(O)(C(C)C)CC1 (stereo not shown) [Terpinen-4-ol] | 2.2 ± 0.1 μmol TE/μL X | 50.2 ± 10.6 μmol BHTE/mL X | N/D (Activity lower than 0.05 units at a maximum assay concentration of 100 mM) | 0.3 ± 0.0 μmol TE/mL X | 10.3 ± 0.7 μmol EDTAE/mL X | 1.8 ± 0.1 μmol TE/mL X | – |
| C=CC(C)(CCC=C(C)C)OC(C)=O (stereo not shown) [linalyl acetate] | 1.0 ± 0.1 μmol TE/μL X | 19.6 ± 0.6 μmol BHTE/mL X | N/D (Activity lower than 0.05 units at a maximum assay concentration of 100 mM) | N/D (Activity lower than 0.05 units at a maximum assay concentration of 100 mM) | 125.7 ± 9.4 μmol EDTAE/mL X | 0.3 ± 0.0 μmol TE/mL X | high ChP |
| CC1=CCC2CC1C2(C)C (stereo not drawn) [α-Pinene] | 0.2 ± 0.0 μmol TE/μL X | 16.3 ± 0.5 μmol BHTE/mL X | N/D (Activity lower than 0.05 units at a maximum assay concentration of 100 mM) | 0.1 ± 0.0 μmol TE/mL X | 104.8 ± 7.0 μmol EDTAE/mL X | N/D (Activity lower than 0.05 units at a maximum assay concentration of 100 mM) | – |

— publication PMC9322249 (Journal of Food and Drug Analysis, 2017)
